{"source": "paper PMC12215028", "about": "(Scientific Reports, 2025)", "key": {"[1]": {"test_system": "A549 xenograft tumor tissue", "assay": "H&E staining of xenograft tumor tissue", "assay_type": "in vivo, BALB/c-nude male mice", "conditions": "30 mg/kg; compared to the vehicle group", "in_short": "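A549 cells (5 × 10⁶ in PBS plus Matrigel) were implanted subcutaneously into the flank of male nude mice aged 6–7 weeks. Compound was given by oral gavage three times weekly. Paraffin tumor sections were deparaffinized in xylene and rehydrated through graded ethanol. They were stained with hematoxylin for 30 s, differentiated in acid alcohol (0.3% HCl in 70% ethanol) and stained with eosin for 2 min. Sections were then dehydrated, cleared and mounted, and staining was quantified by image analysis.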"}, "[2]": {"test_system": "A549 cells", "assay": "Subcutaneous xenograft mouse model", "assay_type": "in vivo, BALB/c-nude male mice", "conditions": "30 mg/kg", "in_short": "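Male BALB/c nude mice aged 6–7 weeks, under isoflurane, received 5 × 10⁶ A549 cells in 50 µL PBS plus 50 µL Matrigel subcutaneously in the flank. Groups of six received vehicle, test compound or reference compound by oral gavage three times weekly for 27 days. Vehicle was Tween 80:PEG400:ethanol:5% glucose 1:6:3:20, at 100 µL per 25 g mouse. Tumors were caliper-measured three times weekly; endpoint was about 1,500 mm³ or distress.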"}, "[3]": {"test_system": "p-EGFR(Y1068)", "assay": "Western blot, NSCLC cell lines", "assay_type": "cell-based, human", "conditions": "A549 and H460 cells; 50 µM", "in_short": "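Cells were plated at 150,000 per well and treated with test compound or DMSO for 24 h. They were lysed in RIPA buffer with PMSF, DTT, NaF, Na₃VO₄ and protease inhibitors for 30 min on ice, then spun at 13,000 rpm for 30 min at 4 °C. Protein was quantified by Bradford assay and resolved by SDS-PAGE. Blots were probed with secondary antibodies at 1:5000 for 1 h at RT, detected by chemiluminescence and quantified by densitometry.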"}, "[4]": {"test_system": "p-EGFR", "assay": "Immunohistochemistry of xenograft tumor tissue", "assay_type": "in vivo, BALB/c-nude male mice", "conditions": "tumor tissues; compared to the vehicle group", "in_short": "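Paraffin sections of subcutaneous A549 flank tumors from nude mice were deparaffinized and rehydrated, and peroxidase was blocked with H₂O₂. Antigen retrieval used 0.01 M citrate (pH 6.0) at boiling for 10 min. Sections were blocked in normal goat serum for 1 h at RT, then incubated with anti-p-EGFR (Y1068) at 1:100 overnight at 4 °C. Detection used a biotinylated secondary (1 h, RT), ABC reagent (30 min) and DAB, with hematoxylin counterstain.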"}, "[5]": {"test_system": "A549, H460, H1299, and HCC827 cell lines", "assay": "MTT assay, statements over all four lines", "assay_type": "cell-based, human", "conditions": "48 h", "in_short": "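H460, H1299 and HCC827 cells were kept in RPMI1640 with 10% FBS at 37 °C and 5% CO₂. A549 cells were plated at 2,500 per well. Cells were exposed to 0–50 µM test compound (final; 3.125–50 µM twofold steps) or DMSO control for 24, 48 and 72 h. MTT was then added for 2 h at 37 °C, formazan was dissolved in DMSO, and OD was read at 570 nm. Data are mean ± standard deviation; IC50 was calculated from viability.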"}}}
{"smiles": "CC(C)=CC(=O)O[C@H]1Cc2cc3ccc(=O)oc3cc2OC1(C)C", "note": "[decursin]", "values": [{"measurement": "tumor cell density (H&E)", "setting": "[1]", "result": "did not show a significant difference"}, {"measurement": "tumor size at the experimental endpoint", "setting": "[2]; oral gavage three times per week, 27 days, vs vehicle", "result": "no statistically significant reduction"}, {"measurement": "body weight changes", "setting": "[2]; vs control, throughout the experimental period", "result": "no significant difference"}, {"measurement": "p-EGFR(Y1068) expression levels", "setting": "[3]", "result": "failed to inhibit EGFR phosphorylation"}, {"measurement": "p-EGFR-positive cells / expression (IHC)", "setting": "[4]", "result": "not significantly reduced"}, {"measurement": "cytotoxicity", "setting": "[5]", "result": "significant cytotoxicity at 50 µM"}]}
